Data reported in article PMC4600222 (Chemmedchem, 2015).

Assays:
CVB3 Nancy (L1092) = test: CPE inhibition in HeLa cells, CVB3 Nancy; type: cell-based, coxsackievirus B3; settings: Enterovirus B, read-out: IC50, cytopathic effect of CVB3 Nancy
CVB3 97927 (I1092) = test: CPE inhibition in HeLa cells, CVB3 97927; type: cell-based, coxsackievirus B3; settings: Enterovirus B, read-out: IC50, cytopathic effect of CVB3 97927
[1] = system: 46 RV serotypes and 14 EV strains; test: CPE inhibition assays in HeLa cells, panel of 60 RV and EV strains; type: cell-based, rhinovirus, enterovirus
CVB3 Nancy wildtype = test: Plaque reduction assay in HeLa cells, CVB3 Nancy wildtype; type: cell-based, coxsackievirus B3; settings: Enterovirus B, read-out: IC50 plaque inhibition, CVB3 Nancy wildtype
How it was run: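 Plaque reduction assay in HeLa cells on wild-type CVB3 Nancy and on compound-resistant variants. The variants were isolated from wild-type pools under 1 μg mL−1 (2.7 μm) test compound, and their amino acid substitutions were identified by genetic characterization. IC50 is taken from plaque inhibition. Means and/or SD come from at least three assays.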

CVB3 Nancy = test: Mechanism of action, modified plaque reduction assay; type: cell-based, coxsackievirus B3; settings: 0.5 and 1 μM
Plasma stability = type: in vitro ADME
Metabolic stability = type: in vitro ADME
K+ channel (hERG) = K+ channel (hERG) (Homo sapiens, UniProt Q12809); test: QT prolongation K+ channel
Chain of K+ channel (hERG) (Q12809 whole entry, canonical isoform): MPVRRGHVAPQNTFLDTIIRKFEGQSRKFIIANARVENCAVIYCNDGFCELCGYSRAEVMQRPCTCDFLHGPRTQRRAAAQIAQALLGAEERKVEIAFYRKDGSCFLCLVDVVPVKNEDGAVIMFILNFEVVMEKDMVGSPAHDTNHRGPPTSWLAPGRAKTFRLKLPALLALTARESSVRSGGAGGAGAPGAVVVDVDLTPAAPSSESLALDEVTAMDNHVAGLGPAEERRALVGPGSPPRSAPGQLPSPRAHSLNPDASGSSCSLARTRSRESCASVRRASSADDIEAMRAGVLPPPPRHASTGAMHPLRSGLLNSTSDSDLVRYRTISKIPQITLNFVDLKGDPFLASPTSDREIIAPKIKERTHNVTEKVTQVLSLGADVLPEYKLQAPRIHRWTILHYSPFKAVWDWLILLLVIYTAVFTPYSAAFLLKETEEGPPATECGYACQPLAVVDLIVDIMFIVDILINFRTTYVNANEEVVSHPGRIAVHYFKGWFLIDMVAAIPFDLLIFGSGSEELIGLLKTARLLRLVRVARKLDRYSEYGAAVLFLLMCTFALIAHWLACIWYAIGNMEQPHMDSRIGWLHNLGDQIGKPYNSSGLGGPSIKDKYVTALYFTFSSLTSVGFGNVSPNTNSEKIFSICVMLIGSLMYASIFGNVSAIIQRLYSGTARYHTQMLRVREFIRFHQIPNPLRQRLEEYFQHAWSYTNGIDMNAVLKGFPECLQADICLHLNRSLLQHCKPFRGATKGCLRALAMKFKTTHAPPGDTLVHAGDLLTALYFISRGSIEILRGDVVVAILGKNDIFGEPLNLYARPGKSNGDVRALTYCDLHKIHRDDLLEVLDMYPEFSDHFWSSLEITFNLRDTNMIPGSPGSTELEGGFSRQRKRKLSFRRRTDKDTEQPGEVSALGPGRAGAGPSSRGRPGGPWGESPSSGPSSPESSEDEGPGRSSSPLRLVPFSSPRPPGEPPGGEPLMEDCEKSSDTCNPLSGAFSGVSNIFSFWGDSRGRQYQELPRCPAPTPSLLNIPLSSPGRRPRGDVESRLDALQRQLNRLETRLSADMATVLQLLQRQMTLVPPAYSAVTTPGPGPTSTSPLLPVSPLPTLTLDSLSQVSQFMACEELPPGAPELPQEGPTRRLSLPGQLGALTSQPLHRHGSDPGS

[2] = system: CYP1A2, CYP2B6, and CYP3A4; test: Induction of cytochrome P450 isoforms; type: in vitro ADME
[3] = system: CYP1A, CYP2B6, CYP2C8, CYP2C9, CYP2C19, CYP2D6, and CYP3A; test: Inhibition of cytochrome P450 isoforms; type: in vitro ADME
[4] = Pharmacokinetics in mice after intragastric administration; type: in vivo
Acute toxicity in mice = type: in vivo; settings: no indications of adverse effects
Subacute = type: in vivo; settings: 12.5, 50 and 200 mg kg^−1, 30 days, male BALB/c mice; acute >3 g kg^−1
CVB3 31-1-93 = test: CVB3-induced chronic myocarditis in NMRI mice; type: in vivo; settings: 100 mg kg^−1 orally twice daily for 7 days

**Q.** What does the source list for Nc1nc(-c2ccccc2)nc2[nH]nc(Nc3ccc(C(F)(F)F)cc3)c12 [Compound 36, 3-(4-trifluoromethylphenyl)amino-6-phenylpyrazolo[3,4-d]pyrimidine-4-amine]?
**A.** IC50 (CVB3 Nancy (L1092)): 160 nM; IC50 (CVB3 97927 (I1092)): 1050 nM; IC50 ([1]; Enterovirus, HeLa, read-out: IC50 values for high-level pleconaril-resistant viruses): 40 to 640 nM; strains inhibited ([1]; of the 60 strains tested, CPE inhibition, HeLa cells): 52; IC50 (CVB3 Nancy wildtype): 160 ± 30 nM; effect on virus infectivity, incubation with cell-free virus (CVB3 Nancy; 1 h at 37 °C, then diluted 1:10^6): strong loss of virus infectivity; effect on virus-induced plaque formation, pretreatment of cells (CVB3 Nancy; cells pretreated prior to virus inoculation): no effect; Plasma stability (human), remaining (%) (Plasma stability): 100%; Metabolic stability (human liver microsomes), remaining % (Metabolic stability): 100%; QT prolongation K+ channel (hERG) (K+ channel (hERG)): low; Induction of CYP1A2, CYP2B6, and CYP3A4 [2]: neither an inducer nor an inhibitor; Inhibition of CYP1A, CYP2B6, CYP2C8, CYP2C9, CYP2C19, CYP2D6, and CYP3A [3]: neither an inducer nor an inhibitor; Cl ([4]; mice, 100 mg/kg intragastric): 10.42 mL·h/kg; AUC ([4]; mouse, plasma, po, 100 mg/kg): 9600 ng·h/mL; AUC(0-t) ([4]; mouse, plasma, po, 100 mg/kg): 6420 ng·h/mL; MRT ([4]; mouse, plasma, po, 100 mg/kg): 3.54 h; Tmax ([4]; mouse, plasma, po, 100 mg/kg): 3 h; half-life ([4]; mouse, plasma, po, 100 mg/kg): 3.5 h; k el ([4]; mouse, plasma, po, 100 mg/kg): 5e-05 s⁻¹; Acute toxicity (Acute toxicity in mice): > 3 g/kg; acute and chronic toxicological studies, overall finding (Subacute): no indications of adverse anatomical, behavioral or physiological effects; antiviral effect, treatment started 3 h prior to or 1 and 3 days p. i. (CVB3 31-1-93): strong antiviral effect; therapeutic effect, treatment started 7 days p. i. (CVB3 31-1-93; start 7 days p. i., results not shown): No therapeutic effect
